Test results published in PubChem BioAssay AID623869 (Vanderbilt High Throughput Screening Facility, 2012).
The whole screen tested about 2,100 compounds, of which about 75 (4%) were called active.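 How the source made its calls: active means calcium fluorescence trace judged by eye to show a response, as agonist, enhancer of the glutamate response, or inhibitor; inactive means trace judged by eye to show no response.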 Many of the other results were omitted from the sample, so actives are more common in it than they were.

The molecules below were run against Metabotropic glutamate receptor 8 (Rattus norvegicus) (UniProt P70579) (assay: mGlu8-mediated intracellular calcium response modulators – cell-based, HEK293 rmGlu8, Gqi9 chimera, Fluo-4 calcium, counter-screen for GIRK activator project, confirmation (AID 623869)). Conditions: HEK293 rmGlu8/Gqi9 calcium flux, Fluo-4 fluorescence; glutamate at EC20 added after compound.
Sequence of Metabotropic glutamate receptor 8 (Rattus norvegicus) (P70579 whole entry, looked up): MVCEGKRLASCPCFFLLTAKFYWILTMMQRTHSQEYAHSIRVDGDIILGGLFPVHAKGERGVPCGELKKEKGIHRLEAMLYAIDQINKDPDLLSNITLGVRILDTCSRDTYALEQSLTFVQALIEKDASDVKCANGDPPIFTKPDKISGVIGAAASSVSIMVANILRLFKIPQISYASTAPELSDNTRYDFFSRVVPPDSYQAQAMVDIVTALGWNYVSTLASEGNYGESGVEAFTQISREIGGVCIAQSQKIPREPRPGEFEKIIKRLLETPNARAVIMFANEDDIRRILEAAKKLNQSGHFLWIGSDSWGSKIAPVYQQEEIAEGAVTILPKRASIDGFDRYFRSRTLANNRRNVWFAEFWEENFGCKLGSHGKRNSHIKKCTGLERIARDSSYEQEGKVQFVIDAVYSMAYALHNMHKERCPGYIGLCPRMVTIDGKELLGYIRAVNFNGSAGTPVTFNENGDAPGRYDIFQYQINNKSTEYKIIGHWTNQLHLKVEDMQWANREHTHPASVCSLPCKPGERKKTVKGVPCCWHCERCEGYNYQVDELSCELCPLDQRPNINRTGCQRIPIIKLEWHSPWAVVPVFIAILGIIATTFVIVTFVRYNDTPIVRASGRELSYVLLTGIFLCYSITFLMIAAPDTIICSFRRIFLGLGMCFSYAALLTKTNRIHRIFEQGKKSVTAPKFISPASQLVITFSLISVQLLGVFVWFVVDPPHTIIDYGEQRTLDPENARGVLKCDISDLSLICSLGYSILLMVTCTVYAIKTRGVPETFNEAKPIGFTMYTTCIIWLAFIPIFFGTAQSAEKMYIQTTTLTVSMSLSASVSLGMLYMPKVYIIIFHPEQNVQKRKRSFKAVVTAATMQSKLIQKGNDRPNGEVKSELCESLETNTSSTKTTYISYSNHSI
Method in brief: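 Material: rat mGlu8 HEK-293 cells with transient Gqi9. Medium: HEPES-buffered HBSS, pH 7.4. Compound: one dose, 20 µM addition solution, 0.2% DMSO. Schedule: compound 4 min before glutamate, then 2 min recording. Technique: Fluo-4 calcium fluorescence sampled at 1 Hz.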

Row | Structure (SMILES) | outcome
1 | Cc1ccccc1C(=O)NNC(=S)NC(=O)COc1ccccc1 | active; 1
2 | O=C(NC(=S)Nc1ccc(N2CCCCC2)cc1)c1ccco1 | inactive; 0
3 | COC(=O)c1sc(NC(=S)NC(=O)c2ccccc2)nc1C | inactive; 0
4 | O=C1CN(C(=O)CSc2nc3cc(Cl)ccc3c(=O)n2Cc2ccccc2)c2ccccc2N1 | inactive; 0
5 | CCc1ccc(Nc2nc3ccccc3c(=O)s2)cc1 | inactive; 0
6 | COc1ccc2nc(/N=C/c3c(C)[nH]n(-c4ccc(C)cc4)c3=O)sc2c1 | inactive; 0
7 | COc1cc(NC(=O)C(=O)NNC(=O)C2CCCCC2)c(OC)cc1Cl | inactive; 0
8 | CCOC(=O)Cc1csc(NC(=S)NC(=O)c2ccccc2Br)n1 | inactive; 0
9 | O=C(C1CCN(S(=O)(=O)c2cccc3cccnc23)CC1)N1CC=C(c2ccccc2)CC1 | inactive; 0
10 | Cc1cccc(OCC(=O)Nc2ccccc2N2CCN(C(=O)C(C)C)CC2)c1C | inactive; 0
11 | Cc1cccc(C(=O)CC(=O)c2cc(Cl)ccc2O)c1 | inactive; 0
12 | Cc1ccccc1NC(=S)NC(=O)c1cncc(Br)c1 | inactive; 0
13 | Cc1ccc(OCC(=O)NNC(=O)C(C)Sc2ncnc3sc(C)c(C)c23)cc1 (configuration not stated) | inactive; 0
14 | O=C(N/C(=N\O)c1ccccc1)Nc1ccc(Cl)cc1 | active; 2
15 | CCOC(=O)c1sc(NC(=S)NC(=O)c2ccco2)nc1C | inactive; 0
16 | COc1ccccc1C(=O)NNC(=S)NC(=O)c1ccco1 | inactive; 4
17 | Cc1cccc(C(=O)NC(=S)NNC(=O)c2ccc(Cl)cc2)c1 | active; 1
18 | c1csc(CCNc2ncnc3sc4c(c23)CCC4)c1 | inactive; 0
19 | Cc1ccc(NC(=S)c2nc3ccccc3[nH]2)c(C)c1 | inactive; 0
20 | CCNC(=S)Nc1nc2c(cc1C(=O)OCC)CCCC2 | active; 2
21 | Cc1cccc(NC(=S)N/C(=N/S(=O)(=O)c2ccccc2)c2ccccc2)c1 | inactive; 0
22 | CCOC(=O)c1c(NC(=O)CSc2nnc(-c3ccncc3)n2Cc2ccco2)sc(C(C)=O)c1C | inactive; 0
23 | COc1ccc(NC(=O)C(=O)NNC(=O)c2cccs2)cc1 | inactive; 0
24 | Cc1ccc(CSc2ncnc3c2cnn3-c2ccc(C)cc2)cc1 | inactive; 0

Row | Structure (SMILES) | outcome
25 | Cc1ccccc1NC(=S)NNC(=O)c1csc2c1CCC(C)C2 (configuration not stated) | inactive; 0
26 | CCOC(=S)NC(=O)c1sc2ccccc2c1Cl | inactive; 0
27 | Brc1ccccc1-c1nnc2sc(-c3ccc4c(c3)OCCO4)nn12 | inactive; 0
28 | CCSc1ccccc1C(=O)Nc1cccnc1 | inactive; 0
29 | O=C(N/N=C\c1ccc(Cl)s1)c1cccs1 | inactive; 0
30 | CC(=O)c1cccc(NC(=S)NC(=O)c2cccc(C)c2)c1 | inactive; 0
31 | CCOC(=O)c1ccc(NC(=S)NC(=O)COc2ccccc2)cc1 | inactive; 0
32 | C/C(=N/NC(=O)c1cc(Cl)ccc1O)C12CC3CC(CC(C3)C1)C2 | active; 1
33 | Cc1ccc(C)c(C(=O)c2c(C)nc3sccn23)c1 | active; -1
34 | O=C1NC(=S)SC1=C1CCCCCC1 | inactive; 0
35 | Brc1ccccc1C1=Nn2c(nnc2-c2ccccc2)SC1 | inactive; 0
36 | COc1ccc(N2CCCn3c2nc2c3c(=O)n(Cc3ccccc3F)c(=O)n2C)c(OC)c1 | inactive; 0
37 | Cc1cccc(C)c1NC(=S)NC(=O)CCc1ccccc1 | inactive; 0
38 | Fc1ccc2nc(-c3ccccc3)nc(SCc3nnc(-c4ccccc4)o3)c2c1 | inactive; 0
39 | Cc1ccc(NC(=O)CSC(N)=O)cc1Cl | inactive; 0
40 | CCOc1ccc2nc(/N=C/c3c(C)[nH]n(-c4ccccc4)c3=O)sc2c1 | inactive; 0
41 | COC(=O)c1ccc(NC(=S)NC(=O)c2c(Cl)cnn2C)cc1 | inactive; 0
42 | Cc1ccc(C)c(OCC(=O)Nc2nc3ccc([N+](=O)[O-])cc3s2)c1C | inactive; 0
43 | Cc1ccc(-c2cc(-c3n[nH]c(=S)o3)c3ccccc3n2)cc1 | inactive; 0
44 | O=C(NC(=S)N1CCCCC1)c1cccs1 | inactive; 0
45 | O=C(NC(=S)N(CCCCO)C1CCCCC1)c1sc2ccccc2c1Cl | inactive; 0
46 | Cc1ccc(C(=O)N/N=C(/CC(=O)c2cccs2)C(F)(F)F)cc1 | active; -1
47 | Cc1ccccc1-n1c(SCc2ccccn2)nc2n[nH]c(C)c2c1=N | active; 2
